In PubChem BioAssay:
For some assays here: Entries with a potency or affinity are not part of this list. Calls of active or inactive are those of the source.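 How the source made its calls, unless noted: active means active in primary screen and both duplicates, each dropping signal beyond three positive-control SD with fluorescence still positive; inactive means the rest.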

Each compound was assayed against Short transient receptor potential channel 4 (Mus musculus) (UniProt Q9QUQ5) (assay: mouse TRPC4 channel inhibitors, dose response, cell-based, HEK293 TRPC4/mu-opioid, Fluo-4 calcium (AID 434942;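 active means primary screen inhibitor hit that blocks the TRPC4 channel at some tested dose, yielding a dose curve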)). Details: HEK293 TRPC4/mu-opioid cells, DAMGO-evoked Fluo-4 calcium ratio; series mostly up to 20 µM; ratio response (lower = inhibition): at the top concentration.
Chain of Short transient receptor potential channel 4 (Mus musculus) (Q9QUQ5 whole entry, looked up): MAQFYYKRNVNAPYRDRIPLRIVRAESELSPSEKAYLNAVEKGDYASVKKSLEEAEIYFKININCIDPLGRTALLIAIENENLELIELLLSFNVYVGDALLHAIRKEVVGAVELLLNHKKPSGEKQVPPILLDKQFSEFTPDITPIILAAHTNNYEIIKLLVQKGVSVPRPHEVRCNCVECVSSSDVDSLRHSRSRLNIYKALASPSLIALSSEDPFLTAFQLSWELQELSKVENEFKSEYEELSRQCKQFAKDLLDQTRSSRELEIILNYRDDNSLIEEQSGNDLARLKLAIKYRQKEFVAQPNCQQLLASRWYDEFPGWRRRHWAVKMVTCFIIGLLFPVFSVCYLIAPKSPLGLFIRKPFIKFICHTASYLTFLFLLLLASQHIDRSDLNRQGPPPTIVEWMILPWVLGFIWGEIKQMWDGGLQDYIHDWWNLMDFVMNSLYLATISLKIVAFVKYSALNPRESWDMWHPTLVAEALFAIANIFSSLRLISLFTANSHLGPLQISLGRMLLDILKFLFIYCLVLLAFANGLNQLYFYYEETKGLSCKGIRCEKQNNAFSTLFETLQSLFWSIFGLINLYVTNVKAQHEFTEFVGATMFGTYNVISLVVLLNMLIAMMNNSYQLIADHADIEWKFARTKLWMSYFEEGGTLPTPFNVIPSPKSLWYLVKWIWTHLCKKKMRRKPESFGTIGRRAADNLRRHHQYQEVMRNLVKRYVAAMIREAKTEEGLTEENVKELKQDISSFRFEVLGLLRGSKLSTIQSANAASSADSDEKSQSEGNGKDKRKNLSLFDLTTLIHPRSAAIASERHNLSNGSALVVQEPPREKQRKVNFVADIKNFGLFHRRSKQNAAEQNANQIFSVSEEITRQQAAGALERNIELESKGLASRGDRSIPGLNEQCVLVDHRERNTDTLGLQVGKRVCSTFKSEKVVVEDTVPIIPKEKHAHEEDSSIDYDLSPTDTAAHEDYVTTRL

Ratio response (lower = inhibition), inactive:
Cc1ccc(OCC(=O)N(C)CCc2ccccn2)cc1 43.6, CC(C)n1cnc2c(N(C)c3ccccc3)nc(N(CCN(C)C)Cc3ccccc3)nc21 8.13, CCC(=O)N1CCc2cc(Br)cc(S(=O)(=O)NCCCN(CC)Cc3ccccc3)c21 0.4, NCCCNC(=O)c1cc2ccccc2[nH]1 -3.7, CN(C)C(CNC(=O)Nc1cccc(Cl)c1)c1cccnc1 (stereo not given) -1.16, CN(C)C(CNC(=O)CCS(=O)(=O)c1ccccc1)c1ccccc1 (stereo not given) -1.18, COc1c2c(cc3c1C(CC(O)Cc1ccccc1)N(C)CC3)OCO2 (stereo not given) 16, CC1CN(C)C(C)c2c1oc1ccc(N)cc21 (stereo not given) -6.78, CN(C)c1ccc(C(CNC(=O)Cc2cccc3ccccc23)N(C)C)cc1 (stereo not given) -2.64, Cc1cc(C)cc(NC(=S)N2CCN(c3ncc(C(F)(F)F)cc3Cl)CC2)c1 46.3, COC(=O)C1CCN(Cc2cn(-c3ccccc3)nc2-c2ccc3c(c2)OCO3)CC1 -3.23, Cc1cccc(OCCOCCN2CCNCC2)c1C 7.14, O=C1/C(=C\c2cc([N+](=O)[O-])ccc2O)SC(=S)N1Cc1ccc(Cl)cc1 21.8, CCn1c(N2CCN(S(=O)(=O)CC)CC2)nc2ccccc21 101, COc1ccc(CSCCN)cc1Cl 34.4, O=C1S/C(=C\c2ccc(N3CCOCC3)o2)C(=O)N1Cc1c(F)cccc1Cl 32.8, CC(C)(C)[C@H]1C=C(C(=O)NCc2ccccc2)O[C@@H](OCc2ccc(CO)cc2)C1 10.5, Nc1c(C(=O)c2ccccc2)sc2nsc(SCCN3CCCC3)c12 75.8, O=C(CC(=O)c1c(F)cccc1Cl)c1ccccc1O 0.01, Cc1ccccc1Cn1c(CN2CCc3ccccc3C2)nc2c1c(=O)n(C)c(=O)n2C 20.2, Cc1csc2c(N3CCN(C(=O)Nc4ccc(OC(F)(F)F)cc4)CC3)ncnc12 40.2, O=S(=O)(NCCc1csc(-c2ccccc2)n1)c1cccnc1 26.5

The compounds below were run against Short transient receptor potential channel 6 (Mus musculus) (UniProt Q61143) (assay: inhibition of mouse TRPC6 channel, confirmation, selectivity assay for TRPC4 inhibitor project, cell-based, HEK293, membrane potential dye, duplicate (AID 434948)). Details: HEK293 TRPC6, membrane potential dye fluorescence, at 10 µM, stimulated with maximal-effect acetylcholine; active compounds read high.
How it was run: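 System: TRPC6-expressing HEK293 cells; Also added: acetylcholine at maximal (ECmax) concentration, added after compound; Incubation: 45 min RT dye load, 110 s compound, 110 s agonist read; Read-out basis: integrated fluorescence change ratio over baseline, normalized to positive controls; Repeats: two replicates; Signal: kinetic fluorescence of membrane potential dye with 5 s baseline.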

Chain of Short transient receptor potential channel 6 (Mus musculus) (Q61143 whole entry, looked up): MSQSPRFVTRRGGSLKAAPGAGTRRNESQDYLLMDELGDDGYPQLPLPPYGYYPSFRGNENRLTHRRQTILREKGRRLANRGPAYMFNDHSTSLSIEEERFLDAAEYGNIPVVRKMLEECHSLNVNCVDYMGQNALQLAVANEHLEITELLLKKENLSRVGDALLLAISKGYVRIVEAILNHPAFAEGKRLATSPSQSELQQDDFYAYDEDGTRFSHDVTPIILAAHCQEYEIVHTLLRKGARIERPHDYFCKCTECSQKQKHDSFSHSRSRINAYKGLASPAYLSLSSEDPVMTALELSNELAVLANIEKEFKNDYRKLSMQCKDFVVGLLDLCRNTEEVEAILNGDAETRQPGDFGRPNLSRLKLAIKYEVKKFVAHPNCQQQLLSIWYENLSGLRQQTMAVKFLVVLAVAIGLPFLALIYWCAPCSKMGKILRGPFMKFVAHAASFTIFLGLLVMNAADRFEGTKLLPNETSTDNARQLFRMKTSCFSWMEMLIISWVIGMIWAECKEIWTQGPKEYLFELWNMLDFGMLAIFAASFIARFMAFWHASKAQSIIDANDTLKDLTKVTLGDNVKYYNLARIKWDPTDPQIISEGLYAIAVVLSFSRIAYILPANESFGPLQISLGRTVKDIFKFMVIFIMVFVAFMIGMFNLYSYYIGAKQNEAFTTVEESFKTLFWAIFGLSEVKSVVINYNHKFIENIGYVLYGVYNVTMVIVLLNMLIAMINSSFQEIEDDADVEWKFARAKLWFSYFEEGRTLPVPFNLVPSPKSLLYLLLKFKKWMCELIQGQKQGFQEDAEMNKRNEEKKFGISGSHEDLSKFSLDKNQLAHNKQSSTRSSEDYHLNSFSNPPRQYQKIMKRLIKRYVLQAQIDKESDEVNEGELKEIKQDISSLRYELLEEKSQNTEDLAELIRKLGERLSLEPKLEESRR

outcome, inactive:
COc1ccc(C(CCNCc2ccc(N(C)C)cc2)c2ccccc2)cc1 (stereo not given), COc1ccc(C(=O)NNC(=S)NC(=O)c2cccs2)cc1, Cc1cccc(C(=O)NC(=S)NNC(=O)Cc2ccccc2)c1, COc1ccc(CC(=O)NCC(c2ccc(OC)cc2)N(C)C)cc1 (stereo not given), COc1cccc(C(=O)NC2CCCN(C3Cc4ccccc4C3)C2)c1OC (stereo not given), NC(=O)C1CCCN(CCc2ccccc2)C1 (stereo not given), CNC[C@H](Cc1ccccc1)NC[C@@H](Cc1cccc2ccccc12)NCCc1ccc(C)cc1, O=C(CC1C(=O)NCCN1Cc1cccc(Oc2ccccc2)c1)NCCc1ccccn1 (stereo not given), COc1ccccc1/C=C/CN1CCCC(CCC(=O)NCc2ccccc2F)C1 (stereo not given), C=CCn1c(/N=C/c2ccc(N(C)C)cc2)nc2ccccc21, Cc1oc(-c2ccccc2Cl)nc1CS(=O)CC(=O)NCCCN1CC(C)CC(C)C1 (stereo not given), COc1ccc(CN2CCC(N(CCc3ccccc3)Cc3ccccc3)CC2)c(OC)c1, O=C(NC(=S)NNC(=O)c1ccccc1[N+](=O)[O-])c1ccc(Br)cc1, O=C(NC1CCN(Cc2ccccc2)CC1)C12CC3CC(CC(C3)C1)C2, CCCN1CCN(C(=O)Cn2c(=O)oc3cc(S(=O)(=O)NCc4ccccc4)ccc32)CC1, Cn1c2ccccc2c(=O)c2c(=O)n(C3CCCCC3)c(-c3ccco3)nc21, OCCC1CN(Cc2ccccc2-c2ccco2)CCN1Cc1ccccc1 (stereo not given), CCN1CCCC1CNS(=O)(=O)c1c(C)cc(C)cc1C (stereo not given), Cc1ccc(OCC(=O)N(C)CCc2ccccn2)cc1, CC(C)n1cnc2c(N(C)c3ccccc3)nc(N(CCN(C)C)Cc3ccccc3)nc21, CCC(=O)N1CCc2cc(Br)cc(S(=O)(=O)NCCCN(CC)Cc3ccccc3)c21, NCCCNC(=O)c1cc2ccccc2[nH]1, CN(C)C(CNC(=O)Nc1cccc(Cl)c1)c1cccnc1 (stereo not given), CN(C)C(CNC(=O)CCS(=O)(=O)c1ccccc1)c1ccccc1 (stereo not given), COc1c2c(cc3c1C(CC(O)Cc1ccccc1)N(C)CC3)OCO2 (stereo not given), CC1CN(C)C(C)c2c1oc1ccc(N)cc21 (stereo not given), CN(C)c1ccc(C(CNC(=O)Cc2cccc3ccccc23)N(C)C)cc1 (stereo not given), Cc1cc(C)cc(NC(=S)N2CCN(c3ncc(C(F)(F)F)cc3Cl)CC2)c1
